Results from PMC4166030 (Bioconjugate Chemistry, 2014).

Test system: KRAS2 G12D RNA
Assay: CD thermal melting of TO-PNA-peptide:RNA duplexes
Format: binding
Outline: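 Gel-purified synthetic RNA 20mers were annealed with the test compound at 1 μM each (final) in sodium phosphate, 1.0 M NaCl, 5 mM EDTA, pH 7.2, by heating at 95 °C for 10 min and then cooling for 10 min. CD at 265 nm was tracked over a 25→95 °C ramp at 0.5 °C/min, with baseline slopes subtracted. Tm was taken as the first-derivative maximum (two-state model); n = 3, ± SD.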

Substance: GCCATOTCAGCTCC-AEEA-D(Cys-Ser-Lys-Cys) (disulfide) [TO2]
- Tm decrease relative to TO1 (12mer) KRAS2 G12D duplex: 2 °C
